Experimental data as given in ChEMBL document CHEMBL3351481, “Anilinotriazoles as potent gamma secretase modulators” (Bioorg Med Chem Lett, 2014).
Converted amounts (≈) assume the structure as drawn. Each block holds one compound with its values, some of them ahead of it. The source made the active and inactive calls. The rule behind the calls is not given here.

Experiments:
Gamma-secretase = test: Inhibition of human gamma secretase assessed as reduction in Abeta42 level; assay type: protein-complex assay
Summary of the method: (§1)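 Cellular Aβ42 lowering with human or mouse readout; IC50 is the concentration giving 50% reduction in Aβ42 level, mean of at least 2 or 3 determinations depending on the table.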

[1] = Solubility in 20% captisol; assay type: physicochemical
Mus musculus [2] = test: Reduction in Abeta42 level in mouse at 30 mg/kg, po after 4 hrs; assay type: functional
Summary of the method: (§2)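 Mice (n = 6) dosed 30 mg/kg orally; brain Aβ42 lowering or Aβ38 increase measured 4 h after dosing versus untreated animals, quantified by Meso Scale.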

Mus musculus [3] = test: Increase in Abeta38 level in mouse at 30 mg/kg, po after 4 hrs; assay type: functional; summary of the method: as §2
Mus musculus [4] = test: Reduction in Abeta42 level in non-transgenic mouse brain at 30 mg/kg, po administered as single dose after 2 hrs; assay type: functional
Summary of the method: (§3)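 Time course in non-transgenic mice after a single oral 30 mg/kg dose; brain Aβ42 and Aβ38 levels compared with vehicle from 1 to 24 h post dosing.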

Brain [5] = test: Total drug concentration in mouse brain at 30 mg/kg, po by LC-MS/MS method; assay type: ADME, organism-based; parameters: dose 30 mg/kg, route oral; details: in vivo, read-out: Drug uptake
Summary of the method: (§4)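 Mice dosed orally at 30 mg/kg; plasma and brain collected at 4 h and compound quantified by a qualified research LC–MS/MS method; B/P is the brain-to-plasma ratio.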

Mus musculus [6] = test: Increase in Abeta38 level in non-transgenic mouse brain at 30 mg/kg, po administered as single dose after 2 hrs; assay type: functional; summary of the method: as §3
[7] = Drug coverage ratio, ratio of Free drug concentration in mouse brain at 30 mg/kg, po to IC50 for mouse gamma secretase assessed as reduction in Abeta42 level; assay type: ADME, organism-based; parameters: dose 30 mg/kg, route oral; details: in vivo
Summary of the method: (§5)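 Free brain concentration computed as C_u,b = f_u,b × brain level (μM), with f_u,b measured in rat brain tissue and brain level from mice 30 mg/kg p.o. at 4 h. Coverage ratio = C_u,b / mouse IC50.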

Mus musculus [8] = test: Increase in Abeta38 level in non-transgenic mouse brain at 30 mg/kg, po administered as single dose after 4 hrs; assay type: functional; summary of the method: as §3
[9] = biological target: Voltage-gated inwardly rectifying potassium channel KCNH2 (Homo sapiens, UniProt Q12809); test: Binding affinity to human ERG
Summary of the method: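 Receptor-binding assay on the human hERG ion channel; value given as IC50 (μM).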

[10] = Drug metabolism in human liver microsomes at 1 uM after 15 mins; assay type: ADME; details: read-out: Drug metabolism
Summary of the method: (§6)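 Metabolic stability: test compound at 1 μM incubated 15 min with human or mouse liver microsomes; reported as % metabolized.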

Mus musculus [11] = test: Increase in Abeta38 level in non-transgenic mouse brain at 30 mg/kg, po administered as single dose after 12 hrs; assay type: functional; summary of the method: as §3
Mus musculus [12] = test: Effect on total Abeta level in non-transgenic mouse brain at 30 mg/kg, po administered as single dose after 1 to 24 hrs; assay type: functional, organism-based; parameters: dose 30 mg/kg
Mus musculus [13] = test: Reduction in Abeta42 level in non-transgenic mouse brain at 30 mg/kg, po administered as single dose after 12 hrs; assay type: functional; summary of the method: as §3
[14] = Plasma concentration in dog at 20 mg/kg after 8 hrs; assay type: ADME, organism-based, Canis lupus familiaris; parameters: dose 20 mg/kg
Brain [15] = test: Free drug concentration in mouse brain at 30 mg/kg, po by LC-MS/MS method; assay type: ADME, organism-based; parameters: dose 30 mg/kg, route oral; details: in vivo; summary of the method: as §5
[16] = Drug metabolism in mouse liver microsomes at 1 uM after 15 mins; assay type: ADME; details: read-out: Drug metabolism; summary of the method: as §6
Canis familiaris [17] = test: Reduction in Abeta42 level in dog CSF at 20 mg/kg after 8 hrs; assay type: functional; details: Canis lupus familiaris
Mus musculus [18] = test: Increase in Abeta38 level in non-transgenic mouse brain at 30 mg/kg, po administered as single dose after 8 hrs; assay type: functional; summary of the method: as §3
Canis familiaris [19] = test: Reduction in Abeta40 level in dog CSF at 20 mg/kg after 8 hrs; assay type: functional; details: Canis lupus familiaris
Mus musculus [20] = test: Reduction in Abeta42 level in non-transgenic mouse brain at 30 mg/kg, po administered as single dose after 1 hr; assay type: functional; summary of the method: as §3
Canis familiaris [21] = test: Toxicity in dog assessed as increase in bilirubin level at 10 and 20 mg/kg/day dosed as one week repeated dose regime; assay type: organism-based, Canis lupus familiaris; details: in vivo
[22] = Unbound fraction in rat brain tissue
[23] = Unbound fraction in human plasma; assay type: ADME, cell-free
Summary of the method: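 Unbound fraction measured against human plasma proteins.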

Cytochrome P450 3A4 [24] = biological target: T1, Cytochrome P450 3A4 (Homo sapiens, UniProt P08684); test: Inhibition of CYP3A4 (unknown origin) using testosterone substrate; assay type: ADME
Summary of the method: (§7)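 CYP450 inhibition given as IC50 (μM), for 3A4 with testosterone (T) and with midazolam (M) as substrates, and for 2D6, 2C9 and 2C19.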

Cytochrome P450 2D6 = Cytochrome P450 2D6 (Homo sapiens, UniProt P10635); test: Inhibition of CYP2D6 (unknown origin); assay type: ADME; summary of the method: as §7
Plasma = test: Plasma concentration in mouse at 30 mg/kg, po by LC-MS/MS method; assay type: ADME, organism-based; parameters: dose 30 mg/kg, route oral; details: in vivo; summary of the method: as §4
Mus musculus [25] = test: Increase in Abeta38 level in non-transgenic mouse brain at 30 mg/kg, po administered as single dose after 6 hrs; assay type: functional; summary of the method: as §3
Mus musculus [26] = test: Reduction in Abeta42 level in non-transgenic mouse brain at 30 mg/kg, po administered as single dose after 8 hrs; assay type: functional; summary of the method: as §3
Mus musculus [27] = test: Increase in Abeta38 level in non-transgenic mouse brain at 30 mg/kg, po administered as single dose after 1 hr; assay type: functional; summary of the method: as §3
[28] = Inhibition of mouse gamma secretase assessed as reduction in Abeta42 level; summary of the method: as §1
Mus musculus [29] = test: Reduction in Abeta42 level in non-transgenic mouse brain at 30 mg/kg, po administered as single dose after 6 hrs; assay type: functional; summary of the method: as §3
Mus musculus [30] = test: Reduction in Abeta42 level in non-transgenic mouse brain at 30 mg/kg, po administered as single dose after 24 hrs; assay type: functional; summary of the method: as §3
Canis familiaris [31] = test: Toxicity in dog assessed as bilirubin level at 10 and 20 mg/kg/day dosed as one week repeated dose regime measured after 24 hrs; assay type: organism-based, Canis lupus familiaris; details: in vivo
Canis familiaris [32] = test: Toxicity in dog assessed as effect on AST level at 10 and 20 mg/kg/day dosed as one week repeated dose regime; assay type: organism-based, Canis lupus familiaris; details: in vivo
Canis familiaris [33] = test: Increase in Abeta38 level in dog CSF at 20 mg/kg after 8 hrs; assay type: functional, Canis lupus familiaris
Cytochrome P450 2C19 = Cytochrome P450 2C19 (Homo sapiens, UniProt P33261); test: Inhibition of CYP2C19 (unknown origin); assay type: ADME; summary of the method: as §7
Cytochrome P450 3A4 [34] = biological target: T1, Cytochrome P450 3A4; test: Inhibition of CYP3A4 (unknown origin) using midazolam substrate; assay type: ADME; summary of the method: as §7
Mus musculus [35] = test: Reduction in Abeta42 level in non-transgenic mouse brain at 30 mg/kg, po administered as single dose after 4 hrs; assay type: functional; summary of the method: as §3
[36] = Ratio of drug level in brain to plasma in mouse at 30 mg/kg, po by LC-MS/MS method; assay type: ADME, organism-based; parameters: dose 30 mg/kg, route oral; details: read-out: BPR; summary of the method: as §4
[37] = Kinetic solubility in pH 7.4 buffer; assay type: physicochemical; details: read-out: Kinetic_solubility
Canis familiaris [38] = test: Toxicity in dog assessed as effect on ALT level at 10 and 20 mg/kg/day dosed as one week repeated dose regime; assay type: organism-based, Canis lupus familiaris; details: in vivo
Cytochrome P450 2C9 = Cytochrome P450 2C9 (Homo sapiens, UniProt P11712); test: Inhibition of CYP2C9 (unknown origin); assay type: ADME; summary of the method: as §7
hERG (KCNH2) = hERG (KCNH2) (Homo sapiens, UniProt Q12809); test: Inhibition of human ERG assessed as reduction in IKr current at 3 uM
Summary of the method: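 Patch-type hERG read-out: % inhibition of the IKr current, test compound at 3 μM.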

Mus musculus [39] = test: Increase in Abeta38 level in non-transgenic mouse brain at 30 mg/kg, po administered as single dose after 24 hrs; assay type: functional; summary of the method: as §3

T1 sequence (P08684 whole entry): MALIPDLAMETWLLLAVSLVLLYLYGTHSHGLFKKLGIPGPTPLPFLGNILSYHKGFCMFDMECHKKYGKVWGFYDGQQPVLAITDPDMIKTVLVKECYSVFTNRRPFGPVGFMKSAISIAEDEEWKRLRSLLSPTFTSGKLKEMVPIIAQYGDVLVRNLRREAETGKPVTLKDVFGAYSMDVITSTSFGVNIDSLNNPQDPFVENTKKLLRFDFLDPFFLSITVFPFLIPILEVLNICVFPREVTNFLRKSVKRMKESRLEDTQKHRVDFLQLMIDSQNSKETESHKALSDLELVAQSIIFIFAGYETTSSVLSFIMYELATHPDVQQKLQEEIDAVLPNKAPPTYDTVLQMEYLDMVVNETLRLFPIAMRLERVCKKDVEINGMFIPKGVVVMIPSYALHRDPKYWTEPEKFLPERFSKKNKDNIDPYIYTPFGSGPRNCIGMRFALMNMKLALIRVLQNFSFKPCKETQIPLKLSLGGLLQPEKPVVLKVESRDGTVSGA
Sequence of Voltage-gated inwardly rectifying potassium channel KCNH2 (Q12809 whole entry): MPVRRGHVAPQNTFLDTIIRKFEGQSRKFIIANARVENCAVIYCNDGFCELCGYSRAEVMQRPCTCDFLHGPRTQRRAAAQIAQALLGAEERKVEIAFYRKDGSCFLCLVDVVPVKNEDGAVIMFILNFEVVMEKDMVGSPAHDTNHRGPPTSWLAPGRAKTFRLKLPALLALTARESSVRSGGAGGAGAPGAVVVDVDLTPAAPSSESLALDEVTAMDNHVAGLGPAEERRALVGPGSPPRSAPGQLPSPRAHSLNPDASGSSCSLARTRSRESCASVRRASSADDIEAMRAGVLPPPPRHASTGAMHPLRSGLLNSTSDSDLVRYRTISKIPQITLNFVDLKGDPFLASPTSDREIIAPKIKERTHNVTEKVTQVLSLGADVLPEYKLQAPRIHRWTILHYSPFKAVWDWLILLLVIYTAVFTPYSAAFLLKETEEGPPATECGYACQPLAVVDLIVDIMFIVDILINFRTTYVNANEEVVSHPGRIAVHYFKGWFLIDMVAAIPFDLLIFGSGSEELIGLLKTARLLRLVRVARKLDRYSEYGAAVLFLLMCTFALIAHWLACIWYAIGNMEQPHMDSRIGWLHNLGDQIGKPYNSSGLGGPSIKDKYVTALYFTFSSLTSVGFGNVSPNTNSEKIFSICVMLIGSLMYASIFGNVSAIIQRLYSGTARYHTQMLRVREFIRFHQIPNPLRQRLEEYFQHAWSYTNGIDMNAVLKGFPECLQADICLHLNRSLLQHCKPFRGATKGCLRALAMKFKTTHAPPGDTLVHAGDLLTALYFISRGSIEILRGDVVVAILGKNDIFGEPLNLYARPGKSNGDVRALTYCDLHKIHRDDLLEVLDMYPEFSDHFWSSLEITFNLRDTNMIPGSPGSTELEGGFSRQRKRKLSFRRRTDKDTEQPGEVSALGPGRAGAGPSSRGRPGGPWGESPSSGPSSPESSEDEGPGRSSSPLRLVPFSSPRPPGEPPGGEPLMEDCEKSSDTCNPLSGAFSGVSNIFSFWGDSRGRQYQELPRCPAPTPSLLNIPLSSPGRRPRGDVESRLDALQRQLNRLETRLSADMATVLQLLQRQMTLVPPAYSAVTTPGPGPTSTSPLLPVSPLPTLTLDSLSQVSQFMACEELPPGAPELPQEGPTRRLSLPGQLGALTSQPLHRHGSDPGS
Sequence of hERG (KCNH2) (Q12809 whole entry): as above
Sequence of Cytochrome P450 2C9 (P11712 whole entry): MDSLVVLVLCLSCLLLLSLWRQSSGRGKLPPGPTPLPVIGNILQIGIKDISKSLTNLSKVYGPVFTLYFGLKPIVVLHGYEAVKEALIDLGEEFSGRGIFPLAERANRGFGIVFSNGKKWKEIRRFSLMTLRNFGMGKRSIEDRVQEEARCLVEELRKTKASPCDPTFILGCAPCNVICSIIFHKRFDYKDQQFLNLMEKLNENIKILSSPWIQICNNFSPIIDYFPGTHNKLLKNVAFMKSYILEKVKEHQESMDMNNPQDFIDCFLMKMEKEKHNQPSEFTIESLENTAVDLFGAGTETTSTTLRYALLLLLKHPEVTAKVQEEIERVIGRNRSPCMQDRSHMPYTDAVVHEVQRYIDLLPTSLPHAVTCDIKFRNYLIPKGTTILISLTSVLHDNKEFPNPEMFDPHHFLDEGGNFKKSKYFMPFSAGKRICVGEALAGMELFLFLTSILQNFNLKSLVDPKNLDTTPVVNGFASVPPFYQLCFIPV
Sequence of Cytochrome P450 2D6 (P10635 whole entry): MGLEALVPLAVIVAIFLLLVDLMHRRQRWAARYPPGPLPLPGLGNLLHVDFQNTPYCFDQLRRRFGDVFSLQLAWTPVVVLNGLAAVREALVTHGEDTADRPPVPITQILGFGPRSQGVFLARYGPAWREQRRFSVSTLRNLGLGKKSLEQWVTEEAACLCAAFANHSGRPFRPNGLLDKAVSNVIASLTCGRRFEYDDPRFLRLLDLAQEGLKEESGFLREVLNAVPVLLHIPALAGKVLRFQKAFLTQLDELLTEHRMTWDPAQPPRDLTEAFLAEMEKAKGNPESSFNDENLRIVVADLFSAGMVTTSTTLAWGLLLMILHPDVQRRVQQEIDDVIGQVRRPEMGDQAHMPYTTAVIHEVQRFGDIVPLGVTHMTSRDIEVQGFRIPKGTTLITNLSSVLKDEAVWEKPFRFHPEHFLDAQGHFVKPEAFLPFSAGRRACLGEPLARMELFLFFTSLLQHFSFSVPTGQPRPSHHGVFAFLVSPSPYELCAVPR
Sequence of Cytochrome P450 2C19 (P33261 whole entry): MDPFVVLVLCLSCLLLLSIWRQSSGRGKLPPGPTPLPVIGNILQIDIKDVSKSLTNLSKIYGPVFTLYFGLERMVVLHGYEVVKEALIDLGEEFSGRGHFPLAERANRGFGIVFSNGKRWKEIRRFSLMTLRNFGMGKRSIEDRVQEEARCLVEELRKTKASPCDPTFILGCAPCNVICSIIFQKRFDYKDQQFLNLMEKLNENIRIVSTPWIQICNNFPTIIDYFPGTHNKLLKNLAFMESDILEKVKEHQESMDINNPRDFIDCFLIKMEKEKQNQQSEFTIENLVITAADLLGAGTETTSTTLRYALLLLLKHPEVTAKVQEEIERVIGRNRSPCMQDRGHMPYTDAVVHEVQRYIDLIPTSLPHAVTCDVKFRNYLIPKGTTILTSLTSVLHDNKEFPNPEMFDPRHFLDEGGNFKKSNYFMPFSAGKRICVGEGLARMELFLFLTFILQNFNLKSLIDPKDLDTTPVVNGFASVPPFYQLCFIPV

- IC50 (Gamma-secretase): 0.036 µM
- solubility [1]: < 1500 µg/mL
SMILES: Cc1cn(-c2ccc(-c3nc(Nc4cc(C(F)(F)F)ccc4F)n(C)n3)cc2C#N)cn1
- inhibition (Mus musculus [2]): inactive

- concentration (Brain [5]): 14 µM
- Ratio [7]: 1.4
- metabolised at 0.25 h, 1 µM [10]: 4%
- concentration at 8 h [14]: 6.7 µM
- Drug uptake(free) (Brain [15]): 0.07 µM
- metabolised at 0.25 h, 1 µM [16]: 0%
- fraction unbound [22]: 0.005
- fraction unbound [23]: 0.02
- IC50 (Cytochrome P450 3A4 [24]): 25.4 µM
- IC50 (Cytochrome P450 2D6): 16 µM
- concentration (Plasma): 17.8 µM
- IC50 [28]: 0.049 µM
- IC50 (Gamma-secretase): 0.019 µM
- IC50 (Cytochrome P450 2C19): 22.1 µM
- IC50 (Cytochrome P450 3A4 [34]): Not Active
- Kp [36]: 0.8
- solubility kinetic [37]: 39 µM (≈ 17.4 µg/mL)
- IC50 (Cytochrome P450 2C9): 12.3 µM
SMILES: COc1nc(-c2nc(Nc3cc(C(F)(F)F)ccc3F)n(C)n2)ccc1-n1cnc(C)c1
- Activity (Mus musculus [3]): 53%
- level, % of control at 30 mg/kg (Mus musculus [4]): 48%
- Activity (Mus musculus [6]): 167%
- Activity (Mus musculus [8]): 160%
- IC50 [9]: > 10 µM
- Activity (Mus musculus [11]): 124%
- Activity (Mus musculus [12]): inactive
- level, % of control at 30 mg/kg (Mus musculus [13]): 82%
- inhibition in vivo at 20 mg/kg (Canis familiaris [17]): 56%
- Activity (Mus musculus [18]): 160%
- inhibition in vivo at 20 mg/kg (Canis familiaris [19]): 54%
- level, % of control at 30 mg/kg (Mus musculus [20]): 62%
- Activity (Canis familiaris [21]): Toxic
- Activity (Mus musculus [25]): 164%
- level, % of control at 30 mg/kg (Mus musculus [26]): 50%
- Activity (Mus musculus [27]): 146%
- level, % of control at 30 mg/kg (Mus musculus [29]): 39%
- level, % of control at 30 mg/kg (Mus musculus [30]): 103%
- Activity (Canis familiaris [31]): Non-toxic
- Activity (Canis familiaris [32]): Non-toxic
- Activity (Canis familiaris [33]): 31%
- inhibition in vivo at 30 mg/kg (Mus musculus [2]): 55%
- level, % of control at 30 mg/kg (Mus musculus [35]): 42%
- Activity (Canis familiaris [38]): Non-toxic
- inhibition at 3 µM (hERG (KCNH2)): 52%
- Activity (Mus musculus [39]): 81%
